# bCat nuc transl: beta-catenin nuclear translocation modulation. HeLa beta-catenin nuclear translocation, immunofluorescence imaging. nuclear translocation activity, % at 5 µM. 190,000 compounds, 0.3% hits;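 active = nuclear translocation activity above 50% at 5 µM, with a well cell count of 50 or more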;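 note: per-cell ratio of nuclear to cytoplasmic median beta-catenin stain intensity; plate controls were DMSO negative control for no effect and GSK-3 inhibitor IX positive control for full effect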
#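 Test system: human HeLa cell line; Doses: 5 µM primary, 0.02–20 µM confirmation; Incubation: 24 h compound exposure, 37°C; Detection: beta-catenin immunofluorescence imaging with DAPI; Read-out: beta-catenin nuclear/cytoplasmic ratio, % activation.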
# HMGR II inh: inhibitors of class II HMG-CoA reductase from Enterococcus faecalis; AID 1066; purified E. faecalis HMGR, NADPH absorbance 340 nm kinetic; inhibition, % at 10 µM; 190,000 compounds, 0.41% hits;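 active = inhibition above a set limit, the median over all tested compounds plus 3 SD, cut at about 9.5% in these data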;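 note: enzyme runs in reverse so mevalonate oxidation gives rising NADPH absorbance; 0% = complete reaction with DMSO and 100% = background rate lacking mevalonate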
# PGE2 EP2 inh: EP2 receptor (human) inhibition; inhibition, % at 25 µM; 260,000 compounds, 0.52% hits; C6 glioma cells expressing human EP2, cAMP TR-FRET; cells stimulated with saturating PGE2;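 active = percent inhibition above 40 after rounding to a whole number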;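 note: rat C6 glioma host cells with rolipram phosphodiesterase inhibitor present; the protocol text gives 20 µM as final concentration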
# Target sequence (P43116 whole entry, looked up): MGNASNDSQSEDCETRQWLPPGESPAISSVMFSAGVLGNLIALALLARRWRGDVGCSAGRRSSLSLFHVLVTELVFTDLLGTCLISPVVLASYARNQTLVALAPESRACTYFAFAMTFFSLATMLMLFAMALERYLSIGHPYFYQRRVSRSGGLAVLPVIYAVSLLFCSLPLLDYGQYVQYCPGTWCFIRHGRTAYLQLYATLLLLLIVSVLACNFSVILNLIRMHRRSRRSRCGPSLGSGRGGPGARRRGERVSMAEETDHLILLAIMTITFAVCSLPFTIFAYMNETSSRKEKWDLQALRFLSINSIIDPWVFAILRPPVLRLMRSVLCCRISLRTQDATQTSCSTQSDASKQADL
# MT stabilize HCS: microtubule stabilizers in HeLa cells. HeLa tubulin immunostaining HCS, 24 h; share of cells brighter than vehicle mean+2SD. 200,000 compounds, 0.83% hits. AID 2205. % tubulin-high responders, % at 10 µM;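 active = plate Z-score above 3 for both tubulin-high and condensed-nucleus cell shares, with cell loss under 80%, at 10 µM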;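 note: anti alpha tubulin signal scored within the nucleus-defined area of each cell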
# TbHK1 inh: blocks Trypanosoma brucei hexokinase 1 activity | recombinant TbHK1, G6PDH-coupled NADH A340 | inhibition, % at 10 µM | 220,000 compounds, 0.11% hits | AID 1430;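 active = inhibition of 50% or more in the single-dose primary screen; inactive = inhibition below 50%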
# EP2 modulator: modulates human prostaglandin E2 receptor EP2 signaling. P43116. EP2-expressing cells, cAMP HTRF FRET, PGE2 co-stimulation. induction, % at 25 µM. 260,000 compounds, 0.83% hits;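 active = compounds whose cAMP rise, as percent of the full-agonist control response, exceeds 60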;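 note: rat C6 glioma line stably carrying human EP2 under a CMV promoter; the protocol text gives 20 µM as final concentration; 100% = response of wells given 1 µM PGE2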
# EP2 cAMP induct: EP2 receptor cAMP induction, counter-screens negative | calls only at 20 µM (by protocol) | shares compounds with EP2 modulator | C6 glioma EP2 cells, cAMP HTRF induction; plus low (about EC15) PGE2 agonist | 1,300 compounds, 47% hits | AID 1080;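 active = cAMP induction above 50% in the main assay while under 30% in all four parallel counter assays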;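 note: rat C6 glioma cells stably expressing human EP2 receptor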
# Starred values were filed as active, the others as inactive; i = inactive; nt = no result shown; + = active, no number; ! = a repeat was not active. Most compounds without a hit are left out; they make up all but 2.4% or so of the library.
SMILES,bCat nuc transl,HMGR II inh,PGE2 EP2 inh,MT stabilize HCS,TbHK1 inh,EP2 modulator,EP2 cAMP induct
COC(=O)c1cc2occc2n1Cc1cccc(C)c1,-2,-4,3,2,12,76*,+
N#CC1(Cc2ccccc2Cl)c2ccccc2C=CN1C(=O)c1ccccc1 (stereo not given),-2,-1,nt,2,2,70*,i
CC(C)c1nc(N2CCN(C(=O)c3ccccc3)CC2)c(C#N)c2c1COC(C)(C)C2,nt,2,5,2,0,77*,+
CC(C)Sc1cc(N2CCOCC2)nc(-c2ccc(Cl)cc2)n1,2,0,10,2,-5,82*,i
CC(C)n1cc(-c2ccc(Cl)cc2)cc(C#N)c1=O,nt,1,10,3,-1,68*,i
Cc1cc(C)nc(SCc2nnc(SCC(=O)N3CCCCC3)n2-c2cccc(Cl)c2)n1,nt,nt,5,nt,nt,-50,nt
CC(C)c1cc(=O)oc2c3c4c(cc12)CCCN4CCC3,-4,5,3,5,-19,54,+
Cc1cc(SCC(=O)Nc2cccnc2Cl)nc2ccccc12,-1,-3,4,4,-5,67*,i
CCOC(=O)N1CCN(c2nc(C(F)(F)F)nc3c(C)cc(C)cc23)CC1,-2,1,8,2,-5,32,nt
Cc1ccc(C(=O)c2cnc3ccccc3c2-c2ccccc2)cc1,2,-4,4,1,0,92*,+
CC1(C)C2CCC1(C)C(OC(=O)CC(=O)O)C2 (stereo not given),-1,-8,17,3,2,62*,+
O=C1CCC(C(=O)OCC(=O)N2N=C3/C(=C/c4ccccc4)CCCC3C2c2ccccc2)N1 (stereo not given),-3,-5,6,4,-7,78*,+
O=C1CC(Sc2ncccn2)C(=O)N1c1ccccc1 (stereo not given),nt,-3,11,3,-2,11,nt
COc1cc(NC(=O)COC(=O)[C@@H]2CCCN2S(=O)(=O)c2ccc(Cl)cc2)cc(OC)c1OC,-3,-2,24,2,-1,-18,nt
O=c1cc(N2CCCCC2)c(-c2ccccc2)nn1Cc1ccccc1Cl,nt,-4,3,2,1,70*,+
O=C1/C(=C/c2cccnc2)CC/C1=C\c1cccnc1,0,-2,9,3,-40,-37,nt
CCC(CN1CCC(C)CC1)NC(=O)Cc1ccc2c(c1)OCCO2 (stereo not given),nt,nt,8,nt,nt,9,nt
C/C=C(\C)c1nnc(NC(=O)OCC)s1,-1,-7,11,2,6,90*,i
CCc1ccc2[nH]c(=O)c(C(c3nnnn3Cc3ccc(OC)cc3)N3CCc4ccccc43)cc2c1 (stereo not given),nt,nt,5,nt,nt,51,nt
O=C(Cn1nnc(-c2ccccc2NC(=O)C23CC4CC(CC(C4)C2)C3)n1)NC1CCCC1,nt,nt,12,nt,nt,26,nt
OCCCNc1nc(-c2ccc(Br)cc2)nnc1-c1ccc(Cl)cc1,0,-1,9,3,-6,95*,+
CSc1ncc(C(=O)Nc2cccc(C(=O)N(C)C3CCCCC3)c2)cn1,nt,nt,5,nt,nt,-25,nt
Cc1c(C(=O)Nc2cccc3cccnc23)oc2ccccc12,-1,-5,8,4,-13,65*,+
Cc1cccc(NC(=O)CSc2nc3c(cc2C#N)CCC3)c1,nt,nt,12,nt,nt,27,nt
O=C(CSc1nc2ccccc2o1)Nc1ccc(N2CCOCC2)c(Cl)c1,2,-3,9,4,-1,-36,nt
SMILES,bCat nuc transl,HMGR II inh,PGE2 EP2 inh,MT stabilize HCS,TbHK1 inh,EP2 modulator,EP2 cAMP induct
O=C(N=C1SCC(=O)N1c1ccccc1Cl)c1ccccc1,0,6,6,3,2,67*,i
O=C(O)c1ccc(-c2ccccc2Cl)o1,nt,-4,10,5,7,69*,i
Cc1cc(C)cc(N(C(=O)c2ccc(Br)o2)C2C=CS(=O)(=O)C2)c1 (stereo not given),-2,0,4,2,2,18,nt
CCOc1cc(-c2noc(-c3ccncc3)n2)cc(Br)c1OC,-9,1,5,3,-2,50,+
Cc1ccc(/C=N/Nc2cc(C)nc(N3CCOCC3)n2)cc1,-2,nt,10,nt,-64,-19,nt
CCC(c1nnnn1C1CCCC1)N(Cc1cccs1)Cc1cc2cc(C)ccc2[nH]c1=O (stereo not given),91*,1,9,36*,-3,84*,i
CCN(CC)C(=O)c1sc(NC(=O)c2cccc(F)c2)c(C(=O)OC)c1C,nt,nt,10,nt,nt,8,nt
CNC(=O)NC(=O)CSc1nc(-c2cccs2)c(C#N)c(=O)[nH]1,-2,-6,16,2,-21,79*,i
CC(=O)Oc1ccc2ccccc2c1C(NC(=O)Cc1ccccc1)c1ccccc1 (stereo not given),0,0,3,2,4,65*,i
CCOC(=O)CCC(NC(=O)CCC(=O)NC(CCC(=O)OCC)C(=O)OCC)C(=O)OCC (stereo not given),0,-2,9,3,4,33,nt
CCC(OC(=O)c1cccs1)C(=O)NCc1ccc(F)cc1 (stereo not given),nt,nt,6,nt,nt,-21,nt
CCCCCn1c(CN2CCN(c3cc(Cl)ccc3C)CC2)nc2c1c(=O)[nH]c(=O)n2C,2,-6,6,8,18,78*,i
COc1ccc(S(=O)(=O)N2c3cc(C)ccc3OCC2C(C)(C)C)cc1 (stereo not given),nt,2,9,17,1,66*,+
Cc1ccc(NC2=C(C(=O)c3ccccc3)N(C)S(=O)(=O)c3ccccc32)cc1,0,-3,20,2,2,66*,i
COc1ccc(C2CC(c3cccs3)=NN2C(=O)c2ccc(Br)o2)cc1 (stereo not given),-1,-5,9,3,-9,51,i
COc1ccc(-c2nc(NC(C)=O)sc2-c2ccc(OC)cc2)cc1,-1,6,12,6,-4,56,i
C=CCn1c(CNC(=O)c2cccs2)nnc1SCC(=O)c1ccc(Br)cc1,nt,-3,5,2,2,52,i
CCc1ccc(OCc2n[nH]c(=S)n2C(C)CCCC(C)C)cc1 (stereo not given),-3,0,4,3,9,69*,+
N#Cc1c(N)nc2c3c(sc(=N)c2c1N)NC(=O)CC3c1c(F)cccc1Cl (stereo not given),-1,-7,8,4,-4,68*,+
COc1ccc2[nH]c(C(=O)O)c(NS(=O)(=O)c3ccc(OC)c(OC)c3)c2c1,-3,-3,4,10,-12,12,nt

# From PubChem
